Measurements published in ChEMBL document CHEMBL3769301, “Novel cis-selective and non-epimerisable C3 hydroxy azapodophyllotoxins targeting microtubules in cancer cells” (Eur J Med Chem, 2016).
Activity calls are given as the source filed them. The calls are words filed in the database; no cut-off is given here.

What was measured:
Type in all cases: cell-based
[1] = tested on: MCF7; assay: Inhibition of microtubule cytoskeleton polymerization in human MCF7 cells assessed as repolymerization at 250 nM cells preincubated on ice followed rewarmed to 37 degC in presence of compound for 30 mins by Hoechst 33342 staining-based confocal fluorescence microscopy
In short: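 No pre-treatment: after 42 h on coverslips, MCF-7 cells were held on ice for 30 min to depolymerise microtubules. A cold control set was fixed at once; the rest were rewarmed for 30 min at 37 °C/5% CO2 with 250 nM compound or 0.01% DMSO. All were fixed in methanol at −20 °C, stained for α-tubulin and Hoechst, and examined by confocal imaging. There were three independent experiments.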

[2] = tested on: MCF7; assay: Inhibition of microtubule cytoskeleton polymerization in human MCF7 cells assessed as repolymerization at 250 nM pretreated for 6 hrs followed by incubation for 30 mins on ice then rewarmed to 37 degC for 30 mins by Hoechst 33342 staining-based confocal fluorescence microscopy
In short: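 Pre-treatment: MCF-7 cells on coverslips were exposed to 250 nM compound or 0.01% DMSO for 6 h, then held at 4 °C on ice for 30 min. One set was fixed after cold depolymerisation; the others were returned to 37 °C/5% CO2 for 30 min to repolymerise. Cells were fixed in −20 °C methanol, stained for α-tubulin and Hoechst, and imaged by confocal microscopy. There were three independent experiments.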

[3] = tested on: MCF7; assay: Induction of microtubule cytoskeleton destabilization in human MCF7 cells assessed as accumulation of binucleate cells at 250 nM after 6 hrs by Hoechst 33342 staining-based confocal fluorescence microscopy
In short: (§1)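 MCF-7 cells in RPMI 1640 with 10% FBS were grown on glass coverslips for 42 h to 70–80% confluency. They were exposed to 250 nM compound or 0.01% DMSO for 6 h, then fixed in methanol at −20 °C for 10 min. Staining used anti-α-tubulin (1:2000) with Alexa488 secondary (1:400) and Hoechst 33342 (1 μg/ml), imaged by confocal microscopy (63x oil). There were three independent experiments, each in duplicate.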

[4] = tested on: MCF7; assay: Induction of microtubule cytoskeleton destabilization in human MCF7 cells assessed as uncongressed/misaligned chromosomes at 250 nM after 6 hrs by Hoechst 33342 staining-based confocal fluorescence microscopy; in short: as §1
[5] = tested on: MCF7; assay: Induction of microtubule cytoskeleton destabilization in human MCF7 cells assessed as abberation in spindle morphology and polarity at 250 nM after 6 hrs by Hoechst 33342 staining-based confocal fluorescence microscopy; in short: as §1
[6] = tested on: MCF7; assay: Induction of microtubule cytoskeleton destabilization in human MCF7 cells assessed as shorter and more disorderd microtubule at 250 nM after 6 hrs by Hoechst 33342 staining-based confocal fluorescence microscopy; in short: as §1
[7] = tested on: MCF7; assay: Induction of microtubule cytoskeleton destabilization in human MCF7 cells assessed as nuclear atypia at 250 nM after 6 hrs by Hoechst 33342 staining-based confocal fluorescence microscopy; in short: as §1
[8] = tested on: MCF7; assay: Induction of microtubule cytoskeleton destabilization in human MCF7 cells assessed as pyknosis at 250 nM after 6 hrs by Hoechst 33342 staining-based confocal fluorescence microscopy; in short: as §1

O=C1OC[C@]2(O)Nc3c(c4cccnc4c4ncccc34)[C@@H](c3ccccc3OC(F)(F)F)[C@H]12 (mixture of isomers)
inhibition [1]: inactive | inhibition [2]: inactive | Activity [3]: Active | Activity [4]: Active | Activity [5]: Active | Activity [6]: Active | Activity [7]: Active | Activity [8]: Active

O=C1OC[C@]2(O)Nc3c(c4cccnc4c4ncccc34)[C@@H](c3ccccc3C(F)(F)F)[C@@H]12 (mixture of isomers)
inhibition [1]: inactive | inhibition [2]: inactive | Activity [3]: Active | Activity [4]: Active | Activity [5]: Active | Activity [6]: Active | Activity [7]: Active | Activity [8]: Active

COc1cc([C@@H]2c3cc4c(cc3[C@H](O)[C@H]3COC(=O)[C@H]23)OCO4)cc(OC)c1OC
Activity [7]: Active | Activity [8]: Active
